# ChEMBL document CHEMBL4000163, “Pyrazole derived ultra-short antimicrobial peptidomimetics with potent anti-biofilm activity” (Eur J Med Chem, 2017)
# The source made the active and inactive calls. The calls are words filed in the database; no cut-off is given here.
# Columns and labels:
# Staphylococcus aureus [1] = assay: Antimicrobial activity against Staphylococcus aureus KCTC 1621 incubated for 18 to 20 hrs by broth microdilution assay; assay type: functional; details: read-out: MIC100
# Outline: (§1)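 Broth microdilution in 1% peptone. Inoculum was 2 × 10⁶ CFU/mL mixed 1:1 with serial 2-fold peptide dilutions and incubated 18–20 h at 37 °C. Growth was read as absorbance at 600 nm; MIC is the lowest peptide concentration giving 100% growth inhibition.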
# Escherichia coli [2] = assay: Antimicrobial activity against Escherichia coli KCTC 1682 incubated for 18 to 20 hrs by broth microdilution assay; assay type: functional; details: read-out: MIC100; outline: as §1
# [3] = test system: Staphylococcus epidermidis; assay: Antimicrobial activity against Staphylococcus epidermidis KCTC 1917 incubated for 18 to 20 hrs by broth microdilution assay; assay type: functional; details: read-out: MIC100; outline: as §1
# Pseudomonas aeruginosa [4] = assay: Antimicrobial activity against Pseudomonas aeruginosa KCTC 1637 incubated for 18 to 20 hrs by broth microdilution assay; assay type: functional; details: read-out: MIC100; outline: as §1
# Enterococcus faecium = assay: Antibacterial activity against vancomycin-resistant Enterococcus faecium ATCC 51559 after 18 to 20 hrs by broth microdilution assay; assay type: functional; details: read-out: MIC100
# Outline: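 Broth microdilution in 1% peptone: bacteria at 2 × 10⁶ CFU/mL mixed 1:1 with serial 2-fold peptide dilutions, 18-20 h at 37 °C; growth read as absorbance at 600 nm. MIC taken as lowest concentration giving 100% growth inhibition.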
# [5] = Therapeutic index, ratio of MHC for sheep RBC to geometric mean of MICs for four bacterial strains
# Escherichia coli [6] = assay: Induction of inner membrane permeabilisation in Escherichia coli ML-35 assessed as ONPG hydrolysis up to 30 ug/ml by beta-galactosidase enzyme coupled spectrophotometric analysis; assay type: functional
# Outline: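 E. coli ML-35 (constitutive cytoplasmic β-galactosidase, lactose permease-deficient) washed and resuspended to OD600 0.5 in 10 mM sodium phosphate pH 7.4, 100 mM NaCl, with 1.5 mM ONPG. o-Nitrophenol release tracked spectrophotometrically over time after peptide addition at various concentrations.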
# Escherichia coli [7] = assay: Antimicrobial activity against Escherichia coli KCTC 1682 using 4 hrs trypsin incubated compound measured after overnight incubation by radial diffusion assay; assay type: functional
# Outline: (§2)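 Radial diffusion: mid-log cells (2×10^6 CFU/ml in LB) in 0.7% agarose. Peptide stock (10 mg/mL) added to trypsin in PBS (0.2 µg/mL), 4 h at 37 °C, stopped by liquid-nitrogen freezing; 10 µL on paper discs on the plates, overnight at 37 °C. Clearance-zone diameters measured.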
# Escherichia coli [8] = assay: Induction of outer membrane permeabilization in Escherichia coli KCTC 1682 assessed as NPN uptake by spectrofluorophotometric analysis; assay type: functional
# Outline: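 E. coli KCTC 1682 at OD600 0.05 in 5 mM HEPES pH 7.2 with 5 mM KCN; NPN 10 µM final, background fluorescence recorded (ex 350, em 420 nm). Peptide aliquots at various concentrations added and fluorescence followed over time until no further rise.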
# Staphylococcus aureus [9] = assay: Induction of cytoplasmic membrane depolarization in Staphylococcus aureus KCTC 1621 assessed as loss of membrane potential after 1 hr by DiSC3(5) dye based fluorescence assay; assay type: functional
# Staphylococcus aureus [10] = assay: Antimicrobial activity against Staphylococcus aureus KCTC 1621 using 4 hrs trypsin incubated compound measured after overnight incubation by radial diffusion assay; assay type: functional; outline: as §2
# [11] = Therapeutic index, ratio of MHC for sheep RBC to MIC for Staphylococcus aureus KCTC 1621
# [12] = Therapeutic index, ratio of MHC for sheep RBC to geometric mean of MICs for four bacterial strains; remark: listed apart in the source
# [13] = Therapeutic index, ratio of MHC for sheep RBC to MIC for Staphylococcus epidermidis KCTC 1917
# Staphylococcus aureus [14] = assay: Potency index, ratio of melittin MIC100 to compound MIC100 for Staphylococcus aureus KCTC 1621; assay type: functional
# Pseudomonas aeruginosa [15] = assay: Potency index, ratio of melittin MIC100 to compound MIC100 for Pseudomonas aeruginosa KCTC 1637; assay type: functional
# Pseudomonas aeruginosa [16] = assay: Potency index, ratio of LL-37 MIC100 to compound MIC100 for Pseudomonas aeruginosa KCTC 1637; assay type: functional
# Staphylococcus aureus [17] = assay: Potency index, ratio of LL-37 MIC100 to compound MIC100 for Staphylococcus aureus KCTC 1621; assay type: functional
# Pseudomonas aeruginosa [18] = assay: Antibiofilm activity against multidrug-resistant Pseudomonas aeruginosa CCARM 2095 after 24 hrs by crystal violet staining based method; assay type: functional; details: CCARM 2095, 24 h
# Outline: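 MDRPA 2095 (1×10^6 cfu/mL) in MHB with 0.2% glucose, 24 h at 37 °C with or without peptide (2-fold dilutions, 1-64 µg/mL), six wells each. Wells washed with PBS, methanol-fixed, stained with 0.1% crystal violet 5 min, stain resolubilized in 95% ethanol, absorbance at 600 nm.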
smiles,measurement,setting,value
CCC(CC)Cn1cc(NC(=O)[C@@H](N)CCCNC(=N)N)c(C(=O)N[C@@H](CCCNC(=N)N)C(N)=O)n1,MIC,Staphylococcus aureus [1],> 64 µg/mL
same,MIC,Escherichia coli [2],> 64 µg/mL
same,MIC,[3],> 64 µg/mL
same,MIC,Pseudomonas aeruginosa [4],> 64 µg/mL
N=C(N)NCCC[C@H](NC(=O)c1nn(CCCc2ccccc2)cc1NC(=O)[C@@H](N)CCCNC(=N)N)C(N)=O,MIC,Staphylococcus aureus [1],64 µg/mL
same,MIC,Escherichia coli [2],> 64 µg/mL
same,MIC,[3],> 64 µg/mL
same,MIC,Pseudomonas aeruginosa [4],> 64 µg/mL
CC[C@H](C)[C@H](NC(=O)CN)C(=O)NCC(=O)N[C@@H](C)C(=O)N[C@H](C(=O)N[C@@H](CC(C)C)C(=O)N[C@@H](CCCCN)C(=O)N[C@H](C(=O)N[C@@H](CC(C)C)C(=O)N[C@H](C(=O)N[C@H](C(=O)NCC(=O)N[C@@H](CC(C)C)C(=O)N1CCC[C@H]1C(=O)N[C@@H](C)C(=O)N[C@@H](CC(C)C)C(=O)N[C@H](C(=O)N[C@@H](CO)C(=O)N[C@@H](Cc1c[nH]c2ccccc12)C(=O)N[C@H](C(=O)N[C@@H](CCCCN)C(=O)N[C@@H](CCCNC(=N)N)C(=O)N[C@@H](CCCCN)C(=O)N[C@@H](CCCNC(=N)N)C(=O)N[C@@H](CCC(N)=O)C(=O)N[C@@H](CCC(N)=O)C(N)=O)[C@@H](C)CC)[C@@H](C)CC)[C@@H](C)O)[C@@H](C)O)C(C)C)C(C)C [MELITTIN],MIC,Enterococcus faecium,16 µg/mL
same,TI,[5],0.5
same,Activity,Escherichia coli [6],Active
same,Activity,Escherichia coli [7],inactive
same,Activity,Escherichia coli [8],Dose-dependent effect
same,Activity,Staphylococcus aureus [9],Active
same,Activity,Staphylococcus aureus [10],inactive
same,TI,[11],0.5
same,TI,[12],0.5
same,TI,[13],0.5
N=C(N)NCCC[C@H](NC(=O)c1nn(CCc2cccc3ccccc23)cc1NC(=O)[C@H](CCCNC(=N)N)NC(=O)c1nn(CCc2cccc3ccccc23)cc1NC(=O)[C@@H](N)CCCNC(=N)N)C(N)=O,MIC,Staphylococcus aureus [1],4 µg/mL
same,MIC,Escherichia coli [2],32 µg/mL
same,MIC,[3],32 µg/mL
same,MIC,Pseudomonas aeruginosa [4],8 µg/mL
CCC(CC)Cn1cc(N)c(C(=O)N[C@@H](CCCNC(=N)N)C(N)=O)n1,MIC,Staphylococcus aureus [1],> 64 µg/mL
same,MIC,Escherichia coli [2],> 64 µg/mL
same,MIC,[3],> 64 µg/mL
same,MIC,Pseudomonas aeruginosa [4],> 64 µg/mL
N=C(N)NCCC[C@H](NC(=O)c1nn(CCC(c2ccccc2)c2ccccc2)cc1N)C(N)=O,MIC,Staphylococcus aureus [1],> 64 µg/mL
same,MIC,Escherichia coli [2],> 64 µg/mL
same,MIC,[3],> 64 µg/mL
same,MIC,Pseudomonas aeruginosa [4],32 µg/mL
N=C(N)NCCC[C@H](NC(=O)c1nn(CCc2cccc3ccccc23)cc1N)C(N)=O,MIC,Staphylococcus aureus [1],> 64 µg/mL
same,MIC,Escherichia coli [2],> 64 µg/mL
same,MIC,[3],> 64 µg/mL
same,MIC,Pseudomonas aeruginosa [4],> 64 µg/mL
N=C(N)NCCC[C@H](NC(=O)c1nn(CCCc2ccccc2)cc1N)C(N)=O,MIC,Staphylococcus aureus [1],> 64 µg/mL
same,MIC,Escherichia coli [2],> 64 µg/mL
same,MIC,[3],> 64 µg/mL
same,MIC,Pseudomonas aeruginosa [4],> 64 µg/mL
N=C(N)NCCC[C@H](NC(=O)c1nn(CCC(c2ccccc2)c2ccccc2)cc1NC(=O)[C@@H](N)CCCNC(=N)N)C(N)=O,Ratio,Staphylococcus aureus [14],2 - 4
same,Ratio,Pseudomonas aeruginosa [15],2 - 4
same,Ratio,Pseudomonas aeruginosa [16],4 - 8
same,Ratio,Staphylococcus aureus [17],4 - 8
same,MIC,Staphylococcus aureus [1],8 µg/mL
same,MIC,Escherichia coli [2],> 64 µg/mL
same,MIC,[3],> 64 µg/mL
same,MIC,Pseudomonas aeruginosa [4],8 µg/mL
N=C(N)NCCC[C@H](NC(=O)c1nn(CCc2cccc3ccccc23)cc1NC(=O)[C@@H](N)CCCNC(=N)N)C(N)=O,MIC,Staphylococcus aureus [1],32 µg/mL
same,MIC,Escherichia coli [2],> 64 µg/mL
same,MIC,[3],> 64 µg/mL
same,MIC,Pseudomonas aeruginosa [4],> 64 µg/mL
N=C(N)NCCC[C@@H]1NC(=O)c2nn(CCC(c3ccccc3)c3ccccc3)cc2NC(=O)CSCC(C(N)=O)NC(=O)[C@H](CCCNC(=N)N)NC(=O)c2nn(CCC(c3ccccc3)c3ccccc3)cc2NC1=O (some centres not stated),MIC,Staphylococcus aureus [1],16 µg/mL
same,MIC,Escherichia coli [2],> 64 µg/mL
same,MIC,[3],64 µg/mL
same,MIC,Pseudomonas aeruginosa [4],> 64 µg/mL
CC[C@H](C)[C@H](NC(=O)[C@H](CCCCN)NC(=O)[C@H](CCC(=O)O)NC(=O)[C@H](CCCCN)NC(=O)[C@H](CO)NC(=O)[C@H](CCCCN)NC(=O)[C@H](CCCNC(=N)N)NC(=O)[C@H](Cc1ccccc1)NC(=O)[C@H](Cc1ccccc1)NC(=O)[C@H](CC(=O)O)NC(=O)CNC(=O)[C@H](CC(C)C)NC(=O)[C@@H](N)CC(C)C)C(=O)NCC(=O)N[C@@H](CCCCN)C(=O)N[C@@H](CCC(=O)O)C(=O)N[C@@H](Cc1ccccc1)C(=O)N[C@@H](CCCCN)C(=O)N[C@@H](CCCNC(=N)N)C(=O)N[C@H](C(=O)N[C@H](C(=O)N[C@@H](CCC(N)=O)C(=O)N[C@@H](CCCNC(=N)N)C(=O)N[C@H](C(=O)N[C@@H](CCCCN)C(=O)N[C@@H](CC(=O)O)C(=O)N[C@@H](Cc1ccccc1)C(=O)N[C@@H](CC(C)C)C(=O)N[C@@H](CCCNC(=N)N)C(=O)N[C@@H](CC(N)=O)C(=O)N[C@@H](CC(C)C)C(=O)N[C@H](C(=O)N1CCC[C@H]1C(=O)N[C@@H](CCCNC(=N)N)C(=O)N[C@H](C(=O)N[C@@H](CCC(=O)O)C(=O)N[C@@H](CO)C(=O)O)[C@@H](C)O)C(C)C)[C@@H](C)CC)C(C)C)[C@@H](C)CC [CATHELICIDIN],IC90,Pseudomonas aeruginosa [18],64 µg/mL
same,TI,[5],25.6
same,Activity,Escherichia coli [6],Active
same,Activity,Staphylococcus aureus [9],Active
same,TI,[11],25.6
same,MIC,Staphylococcus aureus [1],32 µg/mL
same,TI,[12],25.6
same,MIC,Escherichia coli [2],32 µg/mL
same,MIC,[3],32 µg/mL
same,TI,[13],25.6
same,MIC,Pseudomonas aeruginosa [4],64 µg/mL
N=C(N)NCCC[C@H](NC(=O)c1nn(CCC(c2ccccc2)c2ccccc2)cc1NC(=O)[C@H](CCCNC(=N)N)NC(=O)c1nn(CCC(c2ccccc2)c2ccccc2)cc1N)C(N)=O,MIC,Staphylococcus aureus [1],8 µg/mL
same,MIC,Escherichia coli [2],32 µg/mL
same,MIC,[3],32 µg/mL
same,MIC,Pseudomonas aeruginosa [4],32 µg/mL
N=C(N)NCCC[C@H](NC(=O)c1nn(CCc2cccc3ccccc23)cc1NC(=O)[C@H](CCCNC(=N)N)NC(=O)c1nn(CCc2cccc3ccccc23)cc1NC(=O)[C@H](CCCNC(=N)N)NC(=O)c1nn(CCc2cccc3ccccc23)cc1N)C(N)=O,MIC,Staphylococcus aureus [1],8 µg/mL
same,MIC,Escherichia coli [2],> 64 µg/mL
same,MIC,[3],64 µg/mL
same,MIC,Pseudomonas aeruginosa [4],> 64 µg/mL
N=C(N)NCCC[C@H](NC(=O)c1nn(CCC(c2ccccc2)c2ccccc2)cc1NC(=O)[C@H](CCCNC(=N)N)NC(=O)c1nn(CCC(c2ccccc2)c2ccccc2)cc1NC(=O)[C@H](CCCNC(=N)N)NC(=O)c1nn(CCC(c2ccccc2)c2ccccc2)cc1N)C(N)=O,MIC,Staphylococcus aureus [1],32 µg/mL
same,MIC,Escherichia coli [2],64 µg/mL
same,MIC,[3],64 µg/mL
same,MIC,Pseudomonas aeruginosa [4],> 64 µg/mL
